Measurements gathered from unrelated publications.
Compare with care: the assays were run in different laboratories.
Target: Insulin-like growth factor 1 receptor (IGF1R, Homo sapiens, UniProt P08069)

| Compound | assay | setting | remaining binding [%] |
| --- | --- | --- | --- |
| CCS(=O)(=O)c1cc2cc(C[C@](O)(CC(C)(C)c3ccc(F)cc3C(N)=O)C(F)(F)F)[nH]c2cn1 | cell-free assay, competition with immobilised ligand | 1 µM | 100 |
| O=C(NCC1CCOCC1)c1n[nH]cc1NC(=O)c1c(F)cccc1F | binding, competition with immobilised ligand | 1 µM | 96 |
| CC1CCCN1c1nccc(-c2cnn3ncccc23)n1 (stereo not shown) | binding | 1 µM | 96 |
| c1cncc(-c2cccc(Nc3nccc(NC4CCCCC4)n3)c2)c1 | binding, competition with immobilised ligand | 10 µM | 67 |
| CC(=O)c1c(NS(C)(=O)=O)c2cc(-c3ccc(Cl)cc3)c(-c3ccc(Cl)cc3Cl)nc2n(C)c1=O | cell-free assay, competition with immobilised ligand | 1 µM | 100 |
| N[C@@H]1CCN(c2nccc(-c3cnn4ncccc34)n2)C1 | binding | 1 µM | 99 |
| CNC(=O)[C@@H]1CC[C@@H](n2c(-c3ccc4cnccc4c3)nc3ccc(C(=O)NCc4cccc(C(N)=O)c4)cc32)C1 | binding, competition with immobilised ligand | 1 µM | 100 |
| CSc1cccnc1N1CCN(Cc2nc3ccccc3[nH]2)CC1 | cell-free assay, competition with immobilised ligand | 1 µM | 100 |
| C[C@H]1CCN(c2nccc(-c3cnn4ncccc34)n2)C1 | binding | 1 µM | 90 |
| C=CC(=O)N1CCC(C(=O)NCC(=O)N2CCN(c3nc(-c4cnc(N)nc4C(F)F)nc(N4CCOCC4)n3)CC2)CC1 | binding, competition with immobilised ligand | 1 µM | 100 |
| O=C(c1ccc(Nc2nccc(-c3cc4ccccc4s3)n2)cc1)N1CCC(N2CCCC2)CC1 | binding, competition with immobilised ligand | 1 µM | 100 |
| c1cnn2ncc(-c3ccnc(N4CCC45COC5)n3)c2c1 | binding | 1 µM | 97 |
| O=C(c1ccc(Nc2ncc(Cl)c(-c3ccc(Cl)s3)n2)cc1)N1CCC(N2CCCC2)CC1 | binding, competition with immobilised ligand | 1 µM | 19 |
| CN(c1ccnc(CNc2nc(Nc3ccc4c(c3)CC(=O)N4)ncc2C(F)(F)F)n1)S(C)(=O)=O | cell-free assay, competition with immobilised ligand | 1 µM | 100 |
| FC(F)(F)Oc1cccc(-c2cnc3ccc(-c4ccncc4)nn23)c1 | cell-free assay, competition with immobilised ligand | 5 µM | 86 |
| C[C@@H]1CN(c2ccc3ncc(-c4ccc5[nH]nc(C6CC6)c5c4)n3n2)C[C@H](C)O1 | binding, competition with immobilised ligand | 0.5 µM | 100 |
| O=C(O)c1cc(-c2ccc(C3CCNCC3)cc2)c2ccc(-c3ccc(C(F)(F)F)cc3)cc2c1 | cell-free assay, competition with immobilised ligand | 1 µM | 95 |
| Nc1ncc2c(n1)-c1c([nH]c3ccc(C#CC4CC4)cc13)CCCC2 | binding, competition with immobilised ligand | 1 µM | 100 |
| CN(c1nccc(-c2cnn3ncccc23)n1)C1CC1 | binding | 1 µM | 93 |
| O=C(c1ccc(Nc2ncc(Cl)c(-c3cc4ccccc4s3)n2)cc1)N1CCC(N2CCCC2)CC1 | binding, competition with immobilised ligand | 1 µM | 40 |
| CC(C)CC(=O)N1CCc2nc(-c3ccc(Br)cc3)nc(N(C)Cc3ccccc3)c2C1 | cell-free assay, competition with immobilised ligand | 0.1 µM | 83 |
| Cc1cnn2ncc(-c3ccnc(N(C)C)n3)c2c1 | binding | 1 µM | 100 |
| C[C@@H](c1ccc(-n2cnc3c(N)ncnc32)cc1)N1CCc2nn(C)c(Cc3ccccc3)c2C1=O | binding, competition with immobilised ligand | 0.1 µM | 38 |
| CN(C)c1nccc(-c2cnc3ncccn23)n1 | binding | 1 µM | 89 |
| Cc1nc(C2CCN(C(=O)c3ccc(OC(F)(F)F)cc3N)CC2)c2ncc(N3CCN(C)CC3)cc2n1 | cell-free assay, competition with immobilised ligand | 1 µM | 91 |
